Assay results from ChEMBL document CHEMBL2321814, “Sulfocoumarins (1,2-benzoxathiine-2,2-dioxides): a class of potent and isoform-selective inhibitors of tumor-associated carbonic anhydrases” (J Med Chem, 2013).
Calls of active or inactive are those of the source. The rule behind the calls is not given here.

Columns and labels:
Carbonic anhydrase 9 [1] = biological target: T1, Carbonic anhydrase 9 (Homo sapiens, UniProt Q16790); test: Inhibition of human recombinant transmembrane CA9 catalytic domain after 15 mins by stopped-flow CO2 hydration method
Outline: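 Recombinant CA IX catalytic domain was preincubated with inhibitor for 15 min at room temperature. CO2 hydration was followed by stopped-flow with phenol red (0.2 mM, 557 nm) in 20 mM Hepes pH 7.5 with 20 mM Na2SO4, CO2 1.7–17 mM. Initial rates came from at least six traces of the first 5–10% of reaction, minus uncatalyzed rates. Inhibitor dilutions went down to 0.01 nM in water.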

Carbonic anhydrase 9 [2] = biological target: T1, Carbonic anhydrase 9
Carbonic anhydrase 2 [3] = biological target: Carbonic anhydrase 2 (Homo sapiens, UniProt P00918); test: Inhibition of full length human recombinant CA2 cytosolic isoform after 6 hrs by stopped-flow CO2 hydration method
Carbonic anhydrase 2 [4] = biological target: Carbonic anhydrase 2 (Homo sapiens, UniProt P00918, A65S/N67Q); test: Inhibition of human CA2 Ala65Ser and Asn67Gln double mutant expressed in Escherichia coli strain BL21 (DE3) after 6 hrs by stopped-flow CO2 hydration method
Outline: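 CA II mutant mimicking the CA IX active site was expressed in E. coli BL21(DE3), IPTG-induced, and purified by His-trap, gel filtration and Mono-Q. Enzyme and inhibitor were preincubated 6 h at 4 °C. Stopped-flow CO2 hydration used phenol red (0.2 mM, 557 nm), 20 mM Hepes pH 7.5, 20 mM Na2SO4 and CO2 1.7–17 mM, with uncatalyzed rates subtracted. Three assays were run.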

Carbonic anhydrase 1 = Carbonic anhydrase 1 (Homo sapiens, UniProt P00915); test: Inhibition of full length human recombinant CA1 cytosolic isoform after 6 hrs by stopped-flow CO2 hydration method
Sequence of Carbonic anhydrase 1 (P00915 whole entry, canonical isoform): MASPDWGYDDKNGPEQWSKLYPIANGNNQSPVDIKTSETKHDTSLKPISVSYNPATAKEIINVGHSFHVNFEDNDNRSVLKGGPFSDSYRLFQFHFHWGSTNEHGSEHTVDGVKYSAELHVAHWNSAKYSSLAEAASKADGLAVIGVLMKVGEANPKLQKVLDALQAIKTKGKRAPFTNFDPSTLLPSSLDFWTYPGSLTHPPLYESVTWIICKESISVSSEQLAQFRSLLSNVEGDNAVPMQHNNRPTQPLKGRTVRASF

| SMILES | inhibition (Carbonic anhydrase 9 [1]) | Ki (Carbonic anhydrase 9 [2]) | Ki (Carbonic anhydrase 2 [3]) | Ki (Carbonic anhydrase 2 [4]) | Ki (Carbonic anhydrase 1) |
| --- | --- | --- | --- | --- | --- |
| C[Si](C)(C)c1cn(-c2ccc3c(c2)C=CS(=O)(=O)O3)nn1 | inactive | 60 nM | – | – | – |
| COC(=O)c1cn(-c2ccc3c(c2)C=CS(=O)(=O)O3)nn1 | inactive | 950 nM | – | – | – |
| O=S1(=O)C=Cc2cc(-n3cc(-c4ccccc4)nn3)ccc2O1 | inactive | 29 nM | – | – | – |
| CCOC(=O)c1cn(-c2ccc3c(c2)C=CS(=O)(=O)O3)nn1 | inactive | 86 nM | – | – | – |
| O=S1(=O)C=Cc2cc(O)ccc2O1 | inactive | 300 nM | > 100000 nM | 800 nM | – |
| COc1ccc(-c2cn(-c3ccc4c(c3)C=CS(=O)(=O)O4)nn2)cc1 | inactive | 18 nM | – | – | – |
| Nc1ccc2c(c1)C=CS(=O)(=O)O2 | inactive | 46 nM | – | – | – |
| O=S1(=O)C=Cc2cc(Br)ccc2O1 | inactive | 6830 nM | > 100000 nM | 930 nM | > 100000 nM |
| O=S1(=O)C=Cc2cc(OCc3ccccc3)ccc2O1 | inactive | 275 nM | > 100000 nM | 2370 nM | – |
| O=S1(=O)C=Cc2cc(-n3cc(CO)nn3)ccc2O1 | inactive | 58 nM | – | – | – |
| O=S1(=O)C=Cc2c(ccc3ccccc23)O1 | inactive | 375 nM | > 100000 nM | – | > 100000 nM |
| O=S1(=O)C=Cc2cc(-n3cc(-c4ccc(OC(F)(F)F)cc4)nn3)ccc2O1 | inactive | 74 nM | – | – | – |
| O=c1ccc2ccccc2o1 | inactive | – | – | – | – |
| COc1cccc(-c2cn(-c3ccc4c(c3)C=CS(=O)(=O)O4)nn2)c1 | inactive | 49 nM | – | – | – |
| COc1cc2oc(=O)ccc2cc1[C@@H](O)CC(C)C | inactive | – | – | – | – |
| O=[N+]([O-])c1ccc2c(c1)C=CS(=O)(=O)O2 | inactive | 3770 nM | > 100000 nM | – | – |
| CCN(CC)Cc1cn(-c2ccc3c(c2)C=CS(=O)(=O)O3)nn1 | inactive | 25 nM | – | – | – |
| O=S1(=O)C=Cc2cc(Cl)cc(Cl)c2O1 | inactive | 3260 nM | > 100000 nM | – | > 100000 nM |
| O=S1(=O)C=Cc2cc(-n3cc(-c4cccc(C(F)(F)F)c4)nn3)ccc2O1 | inactive | 48 nM | – | – | – |
